{
  "source": "paper PMC6726563",
  "about": "(Structure (London, England : 1993), 2019)",
  "key": {"[1]": {"system": "αVβ3", "settings": "ref Kimura et al., 2009a; cited from earlier work"}, "[2]": {"system": "integrins αVβ3 and α5β1", "assay": "Integrin selectivity of knottins", "assay_type": "binding"}, "[3]": {"system": "Human αVβ3 ectodomain", "assay": "Crystal structure of knottin bound to αVβ3 ectodomain", "settings": "Mn2+", "method_in_brief": "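Human αVβ3 ectodomain was expressed in insect cells and crystallized at 4 °C by hanging-drop vapor diffusion. Test compound (5 mM) was soaked into the crystals in well solution with 1 mM Mn2+ for 2–3 weeks. Crystals were harvested in 12% PEG 3500, 100 mM sodium acetate pH 4.5, 800 mM NaCl, 2 mM Mn2+ and 5 mM test compound. They were cryoprotected stepwise to 24% glycerol and flash frozen. Phases came from molecular replacement.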"}, "[4]": {"target": "recombinant integrin αVβ3 stably expressed on K562 cells (UniProt P06756)", "assay": "flow cytometry on cells"}, "[5]": {"target": "native integrins expressed on U87MG (human (endogenous in U87MG))", "assay": "flow cytometry on cells"}, "[6]": {"target": "αVβ3** double mutant (β3-M180A and β3-R214G) transiently expressed on HEK293T cells (UniProt P06756)", "assay": "flow cytometry on cells"}, "[7]": {"system": "α5β1", "settings": "ref Kimura et al., 2009a; cited from earlier work"}, "[8]": {"target": "native integrin α5β1 on K562 cells (human (endogenous in K562)) (UniProt P08648)", "sequence (P08648 42-1049, chain 1 of 2)": "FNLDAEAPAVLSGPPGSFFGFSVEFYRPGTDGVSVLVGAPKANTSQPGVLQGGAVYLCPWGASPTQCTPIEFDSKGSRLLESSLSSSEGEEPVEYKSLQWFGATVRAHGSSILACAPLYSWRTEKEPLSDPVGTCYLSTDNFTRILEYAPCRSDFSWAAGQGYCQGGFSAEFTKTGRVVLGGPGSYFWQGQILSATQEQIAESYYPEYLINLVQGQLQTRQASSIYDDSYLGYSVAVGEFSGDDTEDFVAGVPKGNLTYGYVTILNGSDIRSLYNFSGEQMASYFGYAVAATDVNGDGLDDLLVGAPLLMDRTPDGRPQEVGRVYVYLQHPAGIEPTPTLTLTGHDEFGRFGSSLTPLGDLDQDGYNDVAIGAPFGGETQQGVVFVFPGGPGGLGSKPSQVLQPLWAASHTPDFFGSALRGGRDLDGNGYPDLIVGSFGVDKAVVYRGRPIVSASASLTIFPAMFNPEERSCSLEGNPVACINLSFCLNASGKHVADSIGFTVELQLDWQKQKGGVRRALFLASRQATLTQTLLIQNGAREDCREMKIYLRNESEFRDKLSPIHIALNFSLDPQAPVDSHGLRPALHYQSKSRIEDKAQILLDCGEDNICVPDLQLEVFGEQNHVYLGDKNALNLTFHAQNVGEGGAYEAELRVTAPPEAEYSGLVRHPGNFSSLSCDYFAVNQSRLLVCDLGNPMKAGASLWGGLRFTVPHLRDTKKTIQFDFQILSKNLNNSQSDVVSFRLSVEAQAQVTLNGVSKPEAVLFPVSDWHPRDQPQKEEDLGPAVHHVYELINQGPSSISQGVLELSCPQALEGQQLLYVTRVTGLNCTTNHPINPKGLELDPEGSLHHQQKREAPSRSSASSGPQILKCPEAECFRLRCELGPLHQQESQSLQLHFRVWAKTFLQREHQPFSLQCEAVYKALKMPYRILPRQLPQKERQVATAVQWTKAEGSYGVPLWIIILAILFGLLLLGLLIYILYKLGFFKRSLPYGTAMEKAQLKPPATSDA", "sequence (P05556 21-798, chain 2 of 2, further chain)": "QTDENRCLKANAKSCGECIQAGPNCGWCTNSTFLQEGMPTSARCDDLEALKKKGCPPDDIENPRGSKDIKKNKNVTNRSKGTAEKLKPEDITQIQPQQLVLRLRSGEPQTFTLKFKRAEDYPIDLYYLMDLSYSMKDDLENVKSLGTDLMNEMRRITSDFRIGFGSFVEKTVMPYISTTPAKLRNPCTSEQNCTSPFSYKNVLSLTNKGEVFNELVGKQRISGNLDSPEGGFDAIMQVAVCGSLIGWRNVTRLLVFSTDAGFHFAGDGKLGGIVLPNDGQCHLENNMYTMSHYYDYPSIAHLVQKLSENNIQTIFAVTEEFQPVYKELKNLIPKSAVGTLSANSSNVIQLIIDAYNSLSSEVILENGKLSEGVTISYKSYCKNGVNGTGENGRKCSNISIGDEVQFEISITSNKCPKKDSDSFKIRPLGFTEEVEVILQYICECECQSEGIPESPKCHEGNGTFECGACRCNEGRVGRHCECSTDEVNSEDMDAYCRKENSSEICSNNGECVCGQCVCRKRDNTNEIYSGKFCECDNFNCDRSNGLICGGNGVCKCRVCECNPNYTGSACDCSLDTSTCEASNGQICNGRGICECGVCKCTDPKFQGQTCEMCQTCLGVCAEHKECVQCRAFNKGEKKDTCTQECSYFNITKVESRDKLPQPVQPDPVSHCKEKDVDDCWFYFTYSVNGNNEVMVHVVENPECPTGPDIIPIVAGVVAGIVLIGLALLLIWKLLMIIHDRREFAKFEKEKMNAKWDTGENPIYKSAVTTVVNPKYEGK", "assay": "flow cytometry on cells"}, "[9]": {"system": "αVβ3", "settings": "ref Reynolds et al., 2009; cited from earlier work"}, "[10]": {"system": "patients with glioblastoma", "settings": "ref Mason, 2015, cited from earlier work"}, "[11]": {"system": "αVβ3", "settings": "ref Van Agthoven et al., 2014; Xiong et al., 2002; cited from earlier work"}},
  "data": [
    {"substance": "QG^5RGDWA^10P (disulfide) [2.5D]", "values": [
      {"measurement": "affinity to αVβ3 (in words)", "setting": "[1]", "value": "nanomolar affinity"},
      {"measurement": "integrin selectivity (in words)", "setting": "[2]", "value": "αVβ3-specific"},
      {"measurement": "agonist character inferred from βA domain conformational change", "setting": "[3]", "value": "partial agonists"}
    ]},
    {"substance": "2.5D-Fc fusion protein", "values": [
      {"measurement": "Kd", "setting": "[4]", "value": 1.4, "unit": "nM"},
      {"measurement": "Kd", "setting": "[5]", "value": 1.7, "unit": "nM"}
    ]},
    {"substance": "Alexa-647-labeled knottin 2.5D (designed binder)", "values": [
      {"measurement": "percent of binding to wt-αVβ3", "setting": "[6]", "value": 28, "unit": "%"}
    ]},
    {"substance": "RP^5RGDNP^10P (disulfide) [2.5F]", "values": [
      {"measurement": "affinity to αVβ3 (in words)", "setting": "[1]", "value": "nanomolar affinity"},
      {"measurement": "affinity to α5β1 (in words)", "setting": "[7]", "value": "nanomolar affinity"},
      {"measurement": "integrin selectivity (in words)", "setting": "[2]", "value": "binds both αVβ3 and α5β1"},
      {"measurement": "agonist character inferred from βA domain conformational change", "setting": "[3]", "value": "partial agonists"}
    ]},
    {"substance": "2.5F-Fc fusion protein", "values": [
      {"measurement": "Kd", "setting": "[4]", "value": 6.9, "unit": "nM"},
      {"measurement": "Kd", "setting": "[8]", "value": 9.2, "unit": "nM"},
      {"measurement": "Kd", "setting": "[5]", "value": 5.9, "unit": "nM"}
    ]},
    {"substance": "cilengitide: partial agonist targeting αVβ3", "values": [
      {"measurement": "agonist-like behavior (in words)", "setting": "[9]", "value": "agonist-like behavior"},
      {"measurement": "pharmacokinetics (in words)", "setting": "[10]; likely related to failure in glioblastoma", "value": "unfavorable pharmacokinetics"},
      {"measurement": "survival of patients (in words)", "setting": "[10]; primary targeting of αVβ3", "value": "failed to prolong survival of patients with glioblastoma"},
      {"measurement": "agonist/antagonist character at αVβ3", "setting": "[11]", "value": "partial agonist"}
    ]},
    {"substance": "Alexa-647-labeled knottin 2.5F (designed binder)", "values": [
      {"measurement": "percent of binding to wt-αVβ3", "setting": "[6]", "value": 85, "unit": "%"}
    ]}
  ]
}
